# Reference: ChEMBL document CHEMBL1157779, “Merging the structural motifs of functionalized amino acids and alpha-aminoamides: compounds with significant anticonvulsant activities” (J Med Chem, 2010)
# Active and inactive are the calls of the source.
# Legend:
# [1] = system: Mus musculus; assay: Anticonvulsant activity in ip dosed albino mouse assessed as inhibition of maximal electroshock-induced seizures after […]; type: functional
# [2] = Toxicity in ip dosed albino mouse after […] by rotarod test; type: organism-based; details: in vivo
# [3] = species: Mus musculus; assay: Protective index, ratio of TD50 for albino mouse to anticonvulsant ED50 for albino mouse; type: functional
# [4] = system: Rattus norvegicus; assay: Anticonvulsant activity in po dosed Sprague-Dawley albino rat assessed as inhibition of maximal electroshock-induced seizures after 2 hrs; type: functional
# [5] = species: Rattus norvegicus; assay: Protective index, ratio of TD50 for Sprague-Dawley albino rat to anticonvulsant ED50 for Sprague-Dawley albino rat; type: functional
# Method in brief: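 Rat, oral: behavioral-toxicity TD50 divided by MES ED50, both in mg/kg.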
# [6] = system: Mus musculus; assay: Anticonvulsant activity in ip dosed albino mouse assessed as protection against 6 Hz electric shock-induced seizures after […]; type: functional
# [7] = system: Rattus norvegicus; assay: Anticonvulsant activity in po dosed Sprague-Dawley albino rat assessed as inhibition of maximal electroshock-induced seizures after 0.5 hrs; type: functional
# [8] = system: Rattus norvegicus; assay: Behavioral toxicity in po dosed Sprague-Dawley albino rat after 0.5 hrs; type: organism-based; details: in vivo
# Method in brief: (§1)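 Oral dosing in male albino Sprague-Dawley rats with behavioral toxicity observation at set times after dosing, doses up to 500 mg/kg.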
# [9] = system: Mus musculus; assay: Anticonvulsant activity in albino mouse assessed as protection against subcutaneous metrazole-induced seizures up to 300 mg/kg, ip after 0.5 hrs; type: functional, organism-based; set-up: dose 300 mg/kg
# Method in brief: (§2)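 Male albino Carworth Farms No. 1 mice dosed ip under NIH Anticonvulsant Screening Program; subcutaneous Metrazol seizure challenge at 0.5 and 4 h after doses up to 300 mg/kg.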
# [10] = system: Mus musculus; assay: Anticonvulsant activity in albino mouse assessed as protection against subcutaneous metrazole-induced seizures up to 300 mg/kg, ip after 4 hrs; type: functional, organism-based; set-up: dose 300 mg/kg; method in brief: as §2
# [11] = system: Rattus norvegicus; assay: Antiallodynic activity in Sprague-Dawley albino rat sciatic nerve ligation model of neuropathic pain assessed as fold attenuation of mechanical allodynia at 12 mg/kg, ip after 1 hr relative to control; type: functional; details: route intraperitoneal
# Method in brief: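 Male albino Sprague-Dawley rats; sciatic nerve ligated on right side, sham exposure on left; after 7 d recovery, animals on wire mesh platform, 30–60 min acclimation. Baseline 50% paw withdrawal threshold by calibrated von Frey fibres held 6 s, stepping down after a positive response; threshold re-measured after 12 mg/kg ip at time-to-peak effect in MES test.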
# [12] = system: Mus musculus; assay: Antiinflammatory activity in albino mouse assessed as reduction in formalin-induced acute inflammation at 15 mg/kg, ip relative to control; type: functional; set-up: scale not given: the % may be the effect or the level left; details: route intraperitoneal
# Method in brief: (§3)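 Male albino mice, 16 per trial (8 given vehicle ip, 8 given 15 mg/kg ip); 0.5% formalin injected into hind paw; paw-licking time recorded in 2 min intervals for 45 min; acute and late (inflammatory) phases expressed as percent of control.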
# [13] = system: Mus musculus; assay: Antiinflammatory activity in albino mouse assessed as reduction in formalin-induced late inflammation at 15 mg/kg, ip relative to control; type: functional; set-up: scale not given: the % may be the effect or the level left; details: route intraperitoneal; method in brief: as §3
# [14] = system: Mus musculus; assay: Anticonvulsant activity in ip dosed albino mouse assessed as inhibition of maximal electroshock-induced seizures after 4 hrs; type: functional
# Method in brief: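 Male albino Carworth Farms No. 1 mice given compound ip; maximal electroshock applied and protection scored as blockade of hind limb extension; identification screening, then ED50 (mg/kg) from quantitative testing for active compounds.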
# [15] = system: Mus musculus; assay: Anticonvulsant activity in ip dosed albino mouse assessed as inhibition of maximal electroshock-induced seizures after 0.5 hrs; type: functional
# [16] = system: Rattus norvegicus; assay: Anticonvulsant activity in po dosed Sprague-Dawley albino rat assessed as inhibition of maximal electroshock-induced seizures after 0.25 to 4 hrs; type: functional
# Method in brief: (§4)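 Male albino Sprague-Dawley rats dosed orally; maximal electroshock seizures, protection scored as blockade of hind limb extension, tested at set times after dosing; ED50 in mg/kg from quantitative evaluation for active compounds.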
# [17] = Behavioral toxicity in po dosed Sprague-Dawley albino rat after 0.25 to 4 hrs; type: organism-based; details: in vivo; method in brief: as §1
# [18] = system: Mus musculus; assay: Anticonvulsant activity in ip dosed albino mouse assessed as inhibition of maximal electroshock-induced seizures; type: functional
# Method in brief: (§5)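 Male albino Carworth Farms No. 1 mice dosed intraperitoneally; screened via the NIH Anticonvulsant Screening Program. Protection scored as blocking of hind limb extension after maximal electroshock. Median effective dose (ED50, mg/kg) obtained in quantitative evaluations of active compounds. Rotorod test gave TD50 for neurological impairment, and PI = TD50/ED50.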
# [19] = Toxicity in ip dosed albino mouse by rotarod test; type: organism-based; details: in vivo
# Method in brief: (§6)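 Male albino Carworth Farms No. 1 mice dosed ip; neurological impairment by rotorod test at set times; TD50 (mg/kg) determined for compounds active in MES.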
# [20] = system: Mus musculus; assay: Anticonvulsant activity in ip dosed albino mouse assessed as protection against subcutaneous metrazole-induced seizures; type: functional
# Method in brief: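 Subcutaneous Metrazol seizure model in male albino Carworth Farms No. 1 mice, ip dosing. Doses up to 300 mg/kg tested at two time points (0.5 and 4 h).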
# [21] = (§7) Toxicity in ip dosed albino mouse after 0.5 hrs by rotarod test; type: organism-based; details: albino, in vivo
# [22] = system: Rattus norvegicus; assay: Anticonvulsant activity in po dosed Sprague-Dawley albino rat assessed as inhibition of maximal electroshock-induced seizures after 1 hr; type: functional; method in brief: as §4
# [23] = system: Rattus norvegicus; assay: (§8) Behavioral toxicity in po dosed Sprague-Dawley albino rat; type: organism-based; details: in vivo
# [24] = Toxicity in ip dosed albino mouse after 4 hrs by rotarod test; type: organism-based; details: in vivo; method in brief: as §6
# [25] = system: Rattus norvegicus; assay: Anticonvulsant activity in po dosed Sprague-Dawley albino rat assessed as inhibition of maximal electroshock-induced seizures; type: functional; method in brief: as §4
# [26] = system: Mus musculus; assay: as §7; type: organism-based; details: in vivo, 0.5 h
# [27] = as §8; type: organism-based; details: Sprague-Dawley, in vivo
# [28] = system: Mus musculus; assay: Antiinflammatory activity in albino mouse assessed as reduction in formalin-induced late inflammation at 16 mg/kg, ip; type: functional, organism-based; set-up: dose 16 mg/kg
# [29] = system: Mus musculus; assay: Anticonvulsant activity in ip dosed albino mouse assessed as inhibition of maximal electroshock-induced seizures after 1 hr; type: functional; method in brief: as §5
# [30] = system: Rattus norvegicus; assay: Anticonvulsant activity in po dosed Sprague-Dawley albino rat assessed as inhibition of maximal electroshock-induced seizures after 4 hrs; type: functional; method in brief: as §4
# [31] = Behavioral toxicity in po dosed Sprague-Dawley albino rat after 4 hrs; type: organism-based; details: Sprague-Dawley, in vivo; method in brief: as §1
# [32] = system: Rattus norvegicus; assay: Behavioral toxicity in po dosed Sprague-Dawley albino rat after 1 hr; type: organism-based; details: in vivo, 1 h; method in brief: as §1
# [33] = Behavioral toxicity in po dosed Sprague-Dawley albino rat after […]; type: organism-based; details: in vivo
smiles,measurement,setting,value
COC[C@@H](NC(C)=O)C(=O)NCc1ccc(COc2cccc(F)c2)cc1,ED50,[1],5.9 mg/kg
same,TD50 at […],[2],10 mg/kg
same,Ratio TD50/ED50,[3],1.8
same,ED50,[4],19 mg/kg
same,Ratio TD50/ED50,[5],>21
COC[C@@H](NC(C)=O)C(=O)NCc1ccc(OCc2cccc(F)c2)cc1,ED50,[1],13 mg/kg
same,ED50,[6],10 mg/kg
same,Ratio TD50/ED50,[3],2
same,ED50,[7],14 mg/kg
same,TD50,[8],> 500 mg/kg
same,Ratio TD50/ED50,[5],>36
same,Activity,[9],inactive
same,Activity,[10],inactive
same,fold change (FC),[11],11.2
same,Activity,[12],35%
same,Activity,[13],44%
CC(=O)N[C@@H](C)C(=O)NCc1ccc(OCc2cccc(F)c2)cc1,ED50,[14],> 300 mg/kg
same,ED50,[15],100 mg/kg
same,ED50,[16],> 30 mg/kg
same,TD50,[17],> 30 mg/kg
same,Activity,[9],inactive
same,Activity,[10],inactive
C[C@H](NCc1ccc(OCc2cccc(F)c2)cc1)C(N)=O [SAFINAMIDE],ED50,[18],8 mg/kg
same,TD50,[19],630 mg/kg
same,Ratio TD50/ED50,[3],78
same,Activity,[9],inactive
same,Activity,[10],inactive
same,ED50,[20],27 mg/kg
COC[C@@H](NC(C)=O)C(=O)NCc1ccc(-c2cccc(F)c2)cc1,ED50,[15],10 mg/kg
same,ED50,[6],< 30 mg/kg
same,TD50 at 0.5 h,[21],100 mg/kg
same,ED50,[22],2.4 mg/kg
same,TD50,[23],> 500 mg/kg
same,Ratio TD50/ED50,[5],>250
CC(=O)N[C@@H](C(=O)NCc1ccc(OCc2cccc(F)c2)cc1)C(C)C,ED50,[14],> 300 mg/kg
same,TD50 at 4 h,[24],> 300 mg/kg
same,ED50,[25],> 30 mg/kg
same,TD50,[23],> 30 mg/kg
same,Activity,[9],inactive
same,Activity,[10],inactive
CC(=O)N[C@@H](C(=O)NCc1ccc(OCc2cccc(F)c2)cc1)C(C)(C)C,ED50,[14],> 300 mg/kg
same,TD50,[26],> 300 mg/kg
same,TD50 at 4 h,[24],300 mg/kg
same,Activity,[9],inactive
same,Activity,[10],inactive
COC[C@@H](NC(C)=O)C(=O)NCc1ccccc1 [LACOSAMIDE],TD50,[27],> 500 mg/kg
same,Activity,[9],inactive
same,Activity,[10],inactive
same,Activity,[28],Active
COC[C@@H](NC(C)=O)C(=O)NCc1ccc(C#Cc2cccc(F)c2)cc1,ED50,[14],< 100 mg/kg
same,ED50,[29],> 30 mg/kg
same,TD50 at 4 h,[24],100 mg/kg
same,ED50,[30],1.4 mg/kg
same,TD50 at 4 h,[31],63 mg/kg
CCC1(c2ccccc2)C(=O)NC(=O)NC1=O,Activity,[9],inactive
same,Activity,[10],inactive
O=C1NC(=O)C(c2ccccc2)(c2ccccc2)N1,Activity,[9],inactive
same,Activity,[10],inactive
COC[C@@H](NC(C)=O)C(=O)NCc1ccc(NCc2cccc(F)c2)cc1,ED50,[15],10 mg/kg
same,TD50 at 0.5 h,[21],30 mg/kg
COC[C@@H](NC(C)=O)C(=O)NCc1ccc(CCc2cccc(F)c2)cc1,ED50,[15],10 mg/kg
same,TD50 at 0.5 h,[21],30 mg/kg
same,ED50,[22],< 30 mg/kg
same,TD50,[32],> 30 mg/kg
COC[C@@H](NC(C)=O)C(=O)NCc1ccc(/C=C/c2cccc(F)c2)cc1,ED50,[15],30 mg/kg
same,ED50,[6],< 30 mg/kg
same,TD50 at 0.5 h,[21],100 mg/kg
same,ED50,[22],30 mg/kg
same,ED50,[30],30 mg/kg
same,TD50 at […],[33],> 30 mg/kg
